From ChEMBL document CHEMBL1139290, “Design, synthesis, and pharmacological and pharmacokinetic evaluation of 3-phenyl-5-pyridyl-1,2,4-triazole derivatives as xanthine oxidoreductase inhibitors” (Bioorg Med Chem Lett, 2009)
pIC50: −log10 of the molar value.

How the values were obtained:
Rattus norvegicus [1] = assay: Reduction of uric acid level in rat serum at 0.3 mg/kg, po after 6 hrs by phosphotungstic acid method; type: functional; design: scale not given: the % may be the effect or the level left
Summary of the method: (§1)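 Rats dosed orally. Blood drawn from the orbital sinus 6 h post-dose, clotted 1 h at room temperature and centrifuged. Serum uric acid measured by the phosphotungstic acid method.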

[2] = target: Xanthine dehydrogenase/oxidase (Bos taurus, UniProt P80457); assay: Inhibition of bovine milk xanthine oxidoreductase
Summary of the method: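 Bovine milk XO (2 mU/mL) with 15 µM xanthine in 50 mM phosphate buffer, pH 7.4, at 25 °C, with or without compound. Uric acid formation read as absorbance rise at 292 nm. Initial rate taken from 0 to 2.5 min and used for IC50.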

CYP3A4 = CYP3A4 (Homo sapiens, UniProt P08684); assay: Inhibition of human CYP3A4 at 10 uM; type: ADME
[3] = Cmax in rat at 3 mg/kg, po; type: ADME, organism-based; design: dose 3 mg/kg, route oral; details: in vivo
Summary of the method: (§2)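 Compounds given orally to rats; blood taken from the jugular vein at set times and centrifuged to plasma. Plasma aliquots were mixed with acetonitrile containing an internal standard, then centrifuged.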

[4] = Half life in rat at 3 mg/kg, po; type: ADME, organism-based; design: dose 3 mg/kg, route oral; details: in vivo; summary of the method: as §2
Cytochrome P450 2C9 = Cytochrome P450 2C9 (Homo sapiens, UniProt P11712); assay: Inhibition of human CYP2C9; type: ADME
[5] = Cmax in rat at 1 mg/kg, po; type: ADME, organism-based; design: dose 1 mg/kg, route oral; details: in vivo; summary of the method: as §2
Cytochrome P450 1A2 = target: T1, Cytochrome P450 1A2 (Homo sapiens, UniProt P05177); assay: Inhibition of human CYP1A2; type: ADME
T1 sequence (P05177 whole entry): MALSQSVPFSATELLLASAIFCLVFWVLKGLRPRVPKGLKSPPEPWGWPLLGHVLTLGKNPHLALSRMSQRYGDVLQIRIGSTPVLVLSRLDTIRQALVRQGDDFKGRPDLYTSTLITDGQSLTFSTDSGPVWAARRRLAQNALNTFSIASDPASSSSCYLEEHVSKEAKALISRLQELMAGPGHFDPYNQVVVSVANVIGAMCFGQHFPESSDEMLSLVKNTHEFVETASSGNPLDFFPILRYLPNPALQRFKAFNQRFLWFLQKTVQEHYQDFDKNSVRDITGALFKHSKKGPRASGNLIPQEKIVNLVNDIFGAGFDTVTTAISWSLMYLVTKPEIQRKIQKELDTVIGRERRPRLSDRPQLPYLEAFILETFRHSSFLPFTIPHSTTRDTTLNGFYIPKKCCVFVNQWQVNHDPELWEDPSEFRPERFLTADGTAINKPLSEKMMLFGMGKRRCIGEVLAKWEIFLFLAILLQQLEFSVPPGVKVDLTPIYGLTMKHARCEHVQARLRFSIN

Cytochrome P450 2C19 = Cytochrome P450 2C19 (Homo sapiens, UniProt P33261); assay: Inhibition of human CYP2C19; type: ADME
Cytochrome P450 2D6 = Cytochrome P450 2D6 (Homo sapiens, UniProt P10635); assay: Inhibition of human CYP2D6; type: ADME
Rattus norvegicus [6] = assay: Reduction of uric acid level in rat serum at 1 mg/kg, po after 6 hrs by phosphotungstic acid method; type: functional; design: scale not given: the % may be the effect or the level left; summary of the method: as §1

Sequence of CYP3A4 (P08684 whole entry): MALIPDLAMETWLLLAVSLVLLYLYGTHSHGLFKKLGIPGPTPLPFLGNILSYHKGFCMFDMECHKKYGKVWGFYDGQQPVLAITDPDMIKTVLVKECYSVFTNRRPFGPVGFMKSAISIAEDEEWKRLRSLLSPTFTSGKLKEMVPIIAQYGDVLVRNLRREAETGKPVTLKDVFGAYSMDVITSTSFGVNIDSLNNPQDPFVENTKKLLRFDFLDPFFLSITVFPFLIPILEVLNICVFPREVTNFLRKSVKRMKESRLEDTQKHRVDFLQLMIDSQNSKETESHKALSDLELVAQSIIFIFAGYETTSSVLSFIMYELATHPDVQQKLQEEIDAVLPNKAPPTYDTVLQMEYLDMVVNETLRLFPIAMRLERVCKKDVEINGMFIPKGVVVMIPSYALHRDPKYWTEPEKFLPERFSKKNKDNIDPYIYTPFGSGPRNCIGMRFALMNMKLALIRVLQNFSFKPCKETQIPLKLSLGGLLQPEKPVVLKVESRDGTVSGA
Sequence of Xanthine dehydrogenase/oxidase (P80457 whole entry): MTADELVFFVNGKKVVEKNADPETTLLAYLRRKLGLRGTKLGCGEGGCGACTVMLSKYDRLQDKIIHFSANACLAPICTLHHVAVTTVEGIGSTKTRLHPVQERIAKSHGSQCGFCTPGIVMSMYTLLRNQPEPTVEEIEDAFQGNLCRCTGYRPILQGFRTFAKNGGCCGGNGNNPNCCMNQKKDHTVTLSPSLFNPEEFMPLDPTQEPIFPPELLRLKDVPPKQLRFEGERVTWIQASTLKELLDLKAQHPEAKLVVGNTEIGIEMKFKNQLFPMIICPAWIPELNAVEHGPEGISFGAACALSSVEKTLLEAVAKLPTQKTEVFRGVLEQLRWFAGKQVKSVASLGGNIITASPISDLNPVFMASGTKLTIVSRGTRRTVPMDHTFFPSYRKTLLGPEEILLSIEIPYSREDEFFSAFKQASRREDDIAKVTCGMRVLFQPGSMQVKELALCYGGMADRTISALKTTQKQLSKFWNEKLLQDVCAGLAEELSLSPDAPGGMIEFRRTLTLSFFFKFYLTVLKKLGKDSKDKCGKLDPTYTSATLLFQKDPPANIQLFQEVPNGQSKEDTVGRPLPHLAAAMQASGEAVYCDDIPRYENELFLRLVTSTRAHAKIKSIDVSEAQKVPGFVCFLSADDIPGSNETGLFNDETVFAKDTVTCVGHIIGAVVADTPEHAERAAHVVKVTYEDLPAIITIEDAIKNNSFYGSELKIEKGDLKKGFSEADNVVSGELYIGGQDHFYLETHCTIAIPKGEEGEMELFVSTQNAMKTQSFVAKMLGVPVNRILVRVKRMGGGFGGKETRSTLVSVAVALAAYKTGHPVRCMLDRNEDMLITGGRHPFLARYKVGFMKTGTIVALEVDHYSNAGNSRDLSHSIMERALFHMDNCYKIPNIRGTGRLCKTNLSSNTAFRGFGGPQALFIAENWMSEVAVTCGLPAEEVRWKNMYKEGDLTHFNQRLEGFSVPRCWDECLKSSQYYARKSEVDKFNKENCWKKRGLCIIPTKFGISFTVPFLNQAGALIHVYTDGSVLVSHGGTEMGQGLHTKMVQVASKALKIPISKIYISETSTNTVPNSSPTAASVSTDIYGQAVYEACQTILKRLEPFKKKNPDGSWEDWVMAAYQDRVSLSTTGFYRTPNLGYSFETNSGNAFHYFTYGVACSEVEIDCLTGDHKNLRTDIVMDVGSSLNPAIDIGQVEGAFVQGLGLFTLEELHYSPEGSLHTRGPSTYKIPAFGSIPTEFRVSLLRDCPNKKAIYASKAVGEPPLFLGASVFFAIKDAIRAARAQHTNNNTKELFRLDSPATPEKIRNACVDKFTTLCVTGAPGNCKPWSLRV
Sequence of Cytochrome P450 2D6 (P10635 whole entry): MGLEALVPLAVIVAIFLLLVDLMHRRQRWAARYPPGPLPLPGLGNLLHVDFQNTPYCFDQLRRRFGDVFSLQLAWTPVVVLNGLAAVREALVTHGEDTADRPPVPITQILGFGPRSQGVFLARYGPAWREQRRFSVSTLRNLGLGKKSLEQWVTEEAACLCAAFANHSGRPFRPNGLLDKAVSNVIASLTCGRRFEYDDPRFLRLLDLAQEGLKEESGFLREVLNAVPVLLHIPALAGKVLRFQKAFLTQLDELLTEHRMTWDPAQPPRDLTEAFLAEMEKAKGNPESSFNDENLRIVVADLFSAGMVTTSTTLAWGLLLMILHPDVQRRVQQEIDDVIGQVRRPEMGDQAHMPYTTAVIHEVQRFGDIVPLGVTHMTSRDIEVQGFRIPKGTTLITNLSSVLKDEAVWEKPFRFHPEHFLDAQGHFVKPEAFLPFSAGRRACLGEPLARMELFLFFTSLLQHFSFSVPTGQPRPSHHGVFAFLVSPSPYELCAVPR
Sequence of Cytochrome P450 2C9 (P11712 whole entry): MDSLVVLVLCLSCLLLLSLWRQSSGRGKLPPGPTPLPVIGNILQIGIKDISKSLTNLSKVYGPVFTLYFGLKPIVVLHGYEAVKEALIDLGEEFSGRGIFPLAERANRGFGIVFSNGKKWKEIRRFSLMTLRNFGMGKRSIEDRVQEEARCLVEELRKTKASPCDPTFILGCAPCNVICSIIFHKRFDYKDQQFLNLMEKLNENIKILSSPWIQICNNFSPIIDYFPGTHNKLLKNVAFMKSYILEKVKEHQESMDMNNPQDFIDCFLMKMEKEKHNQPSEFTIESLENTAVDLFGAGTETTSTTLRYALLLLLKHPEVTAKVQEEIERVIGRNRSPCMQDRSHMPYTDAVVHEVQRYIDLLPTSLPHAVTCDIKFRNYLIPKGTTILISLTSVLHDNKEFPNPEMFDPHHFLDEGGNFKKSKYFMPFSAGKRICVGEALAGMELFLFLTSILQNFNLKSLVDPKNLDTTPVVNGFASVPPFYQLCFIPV
Sequence of Cytochrome P450 2C19 (P33261 whole entry): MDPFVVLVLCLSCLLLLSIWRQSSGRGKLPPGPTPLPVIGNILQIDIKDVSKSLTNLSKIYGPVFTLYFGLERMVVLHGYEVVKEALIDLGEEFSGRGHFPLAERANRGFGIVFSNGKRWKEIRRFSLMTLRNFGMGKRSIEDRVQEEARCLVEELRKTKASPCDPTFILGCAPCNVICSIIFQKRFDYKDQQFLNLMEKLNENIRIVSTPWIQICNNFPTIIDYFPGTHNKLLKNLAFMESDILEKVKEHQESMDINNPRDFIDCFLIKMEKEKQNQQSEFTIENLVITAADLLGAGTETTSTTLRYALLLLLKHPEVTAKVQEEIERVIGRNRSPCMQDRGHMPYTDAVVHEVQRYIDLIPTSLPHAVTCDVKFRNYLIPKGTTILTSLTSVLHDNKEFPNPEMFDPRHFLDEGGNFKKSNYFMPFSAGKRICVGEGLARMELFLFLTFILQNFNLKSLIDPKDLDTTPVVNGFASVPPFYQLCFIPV

SMILES | Activity (Rattus norvegicus [1]) | pIC50 [2] | inhibition at 10 µM (CYP3A4) | also measured
COCOc1ccc(-c2nc(-c3ccnc(C)c3)n[nH]2)cc1C#N | 27% | 7.62 |  | 
CC(C)COc1ccc(NC(=O)Nc2ccncc2)cc1[N+](=O)[O-] | -3.2% | 7.82 |  | 
COCCOCOc1ccc(-c2nc(-c3ccnc(C)c3)n[nH]2)cc1C#N | 40% | 7.62 | 16.5% | Cmax [3]: 360 ng/mL; half-life [4]: 27 min
Cc1cc(-c2nnc(-c3ccc(OCC(C)C)c([N+](=O)[O-])c3)[nH]2)cc(Cl)n1 |  | < 5.00 | 10.9% | 
Cc1cc(-c2nnc(-c3ccc(OCC(C)C)c(C(=O)O)c3)[nH]2)ccn1 |  | < 5.00 |  | 
Cc1cc(-c2n[nH]c(-c3ccc(OCCO)c(C#N)c3)n2)ccn1 | 10.9% | 7.40 |  | 
Cc1cc(-c2n[nH]c(-c3ccc(OCC4COC(C)(C)O4)c(C#N)c3)n2)ccn1 (stereo not given) | 27.9% | 7.22 |  | 
CC(C)COc1ccc(-c2n[nH]c(-c3ccncc3)n2)cc1[N+](=O)[O-] | 33.7% | 8.43 | 80.9% | Activity (Cytochrome P450 2C9): Active; Cmax [5]: 13.8 ng/mL; Activity (Cytochrome P450 1A2): Active; Activity (Cytochrome P450 2C19): Active; Activity (Cytochrome P450 2D6): Active
Cc1cc(-c2n[nH]c(-c3ccc(OCCOCCOCCCl)c(C#N)c3)n2)ccn1 | 40.7% | 7.68 |  | Cmax [3]: 684 ng/mL; half-life [4]: 31.2 min
COc1cc(-c2n[nH]c(-c3ccc(OCC(C)C)c([N+](=O)[O-])c3)n2)ccn1 |  | < 5.00 | 6.4% | 
Cc1cc(-c2nc(-c3ccc(OCC(C)C)c([N+](=O)[O-])c3)n[nH]2)ccn1 | 39.1% | 8.00 | 7.7% | Cmax [5]: 7.8 ng/mL
COCCOc1ccc(-c2nc(-c3ccnc(C)c3)n[nH]2)cc1C#N | 36.5% | 7.19 |  | 
COCCOCCOc1ccc(-c2nc(-c3ccnc(C)c3)n[nH]2)cc1C#N | 52% | 7.51 | -6.7% | Cmax [3]: 712 ng/mL; half-life [4]: 58.2 min
CC(C)COc1ccc(-c2nc(-c3cccnc3)n[nH]2)cc1[N+](=O)[O-] |  | 5.23 | 18.2% | 
Cc1cc(-c2nnc(-c3ccc(OCC(=O)O)c(C#N)c3)[nH]2)ccn1 |  | 6.96 |  | 
CCCCOCCOCCOc1ccc(-c2nc(-c3ccnc(C)c3)n[nH]2)cc1C#N | 10.1% | 7.59 |  | 
Cc1cc(-c2nc(-c3ccc(OCC(C)C)c(C#N)c3)n[nH]2)ccn1 | 46% | 7.77 | 16.8% | Cmax [3]: 16.7 ng/mL; Cmax [5]: 4.5 ng/mL; half-life [4]: 22.2 min
CC(C)COc1ccc(NC(=O)C(=O)O)cc1Cl |  | 5.14 |  | 
CC(C)COc1ccc(-c2nc(-c3ccccn3)n[nH]2)cc1[N+](=O)[O-] |  | < 5.00 |  | 
CC(C)COc1ccc(-c2nc(-c3ccnc(Cl)c3)n[nH]2)cc1[N+](=O)[O-] |  |  | 7.1% | Activity (Rattus norvegicus [6]): 40.6%
Cc1cc(-c2n[nH]c(-c3ccc(O)c(C#N)c3)n2)ccn1 | -8.2% | 7.37 |  | 
CCOC(=O)c1cc(-c2nc(-c3ccnc(C)c3)n[nH]2)ccc1OCC(C)C | 42.4% | 7.70 |  | 
